{"data": "Published values collected from several papers", "cell line": "MCF7", "effect on": "cell growth or viability", "note": "Each line is one published result; the experiments were not run side by side."}
{"SMILES": "COc1cc(C(CC(N)=O)NCCc2ccc(O)c(O)c2)ccc1O (stereo not drawn)", "technique": "MTT", "GI50 [nM]": 26200}
{"SMILES": "COc1ccc(C(=O)/C=C/c2cccc3ccccc23)cc1S(N)(=O)=O", "technique": "SRB", "time": "48 h", "GI50 [nM]": 2100}
{"SMILES": "Cc1ccc(C)c(COc2cc(NC(=O)c3ccc4c(c3)OCO4)ccc2N(C)S(C)(=O)=O)c1", "technique": "SRB", "time": "48 h", "GI50 [nM]": 120}
{"SMILES": "COc1ccc(C(=O)/C=C/c2cccc(Cl)c2Cl)cc1S(N)(=O)=O", "technique": "SRB", "time": "48 h", "GI50 [nM]": 3200}
{"SMILES": "COc1cc(C(CC(=O)c2ccc(Br)cc2)NCCc2ccc(O)c(O)c2)ccc1O (stereo not drawn)", "technique": "MTT", "GI50 [nM]": 20}
{"SMILES": "COc1ccc(C(=O)/C=C/c2c(F)cccc2Cl)cc1S(N)(=O)=O", "technique": "SRB", "time": "48 h", "GI50 [nM]": 2200}
{"SMILES": "COc1cc(C(CC(C)=O)NCCc2ccc(O)c(O)c2)ccc1O (stereo not drawn)", "technique": "MTT", "GI50 [nM]": 22400}
{"SMILES": "CC(=O)c1c(C)c2cnc(Nc3ccc(N4CCNCC4)cn3)nc2n(C2CCCC2)c1=O", "technique": "resazurin", "GI50 [nM]": 150}
{"SMILES": "COc1cc2c(OC)nc3c4cc5c(cc4cc(OCCN4CCCC4)c3c2cc1OC)OCO5", "technique": "MTT", "time": "72 h", "GI50 [nM]": "≥ 100000"}
{"SMILES": "COc1cc(C(CC(=O)c2ccc([N+](=O)[O-])cc2)NCCc2ccc(O)c(O)c2)ccc1O (stereo not drawn)", "technique": "MTT", "GI50 [nM]": 160}
{"SMILES": "COc1cc2c(OC)nc3c4cc5c(cc4cc(OCCCN4CCC(N6CCCCC6)CC4)c3c2cc1OC)OCO5", "technique": "MTT", "time": "72 h", "GI50 [nM]": 1500}
{"SMILES": "COc1ccc(C(=O)/C=C/c2ccccc2Br)cc1S(N)(=O)=O", "technique": "SRB", "time": "48 h", "GI50 [nM]": 2900}
{"SMILES": "CN1CCN(c2ccc(Nc3ncc4cc(C#N)c(=O)n(C5CCCC5)c4n3)cc2)CC1", "technique": "resazurin", "time": "96 h", "GI50 [nM]": 150}
{"SMILES": "CCN(CC)CCCOc1cc2cc3c(cc2c2nc(OC)c4cc(OC)c(OC)cc4c12)OCO3", "technique": "MTT", "time": "72 h", "GI50 [nM]": 23000}
{"SMILES": "COc1ccc(-c2ccc(-c3ccc(C(=N)N)nc3)s2)cc1Cl", "technique": "SRB", "GI50 [nM]": 1750}
{"SMILES": "COc1ccc(C(=O)/C=C/c2cc3c(cc2Br)OCO3)cc1S(N)(=O)=O", "technique": "SRB", "time": "48 h", "GI50 [nM]": 3800}
{"SMILES": "COc1cc(-c2ccc(-c3ccc(C(=N)N)nc3)s2)cc(OC)c1OC", "technique": "SRB", "GI50 [nM]": 1300}
{"SMILES": "COc1cc2c(OC)nc3c4cc5c(cc4cc(OCCCN4CCCC4)c3c2cc1OC)OCO5", "technique": "MTT", "time": "72 h", "GI50 [nM]": 8600}
